From publication PMC5351328 (Clinical and Translational Science, 2016)

Experiments:
Safety and tolerability = format: in vivo, human; conditions: for tolerability: 150 mg once daily for 14 days, regardless of HI
In short: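 Adverse events were monitored continuously and graded with the Division of AIDS toxicity scale. Hematology, clinical chemistry, urinalysis and 12-lead ECG were done at screening, baseline (Day –1), Day 14 and Day 28, with hematology and chemistry also at Day 7. Physical exams ran through follow-up (Day 28, or Day 35 for hepatic impairment). Data were summarised descriptively without formal statistical testing.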

CCR2 = CCR2 (Homo sapiens, UniProt P41597); test: CCR2 antagonist activity: plasma CCR2 ligand; format: in vivo; conditions: across all groups, P < 0.05
Sequence of CCR2 (P41597 whole entry): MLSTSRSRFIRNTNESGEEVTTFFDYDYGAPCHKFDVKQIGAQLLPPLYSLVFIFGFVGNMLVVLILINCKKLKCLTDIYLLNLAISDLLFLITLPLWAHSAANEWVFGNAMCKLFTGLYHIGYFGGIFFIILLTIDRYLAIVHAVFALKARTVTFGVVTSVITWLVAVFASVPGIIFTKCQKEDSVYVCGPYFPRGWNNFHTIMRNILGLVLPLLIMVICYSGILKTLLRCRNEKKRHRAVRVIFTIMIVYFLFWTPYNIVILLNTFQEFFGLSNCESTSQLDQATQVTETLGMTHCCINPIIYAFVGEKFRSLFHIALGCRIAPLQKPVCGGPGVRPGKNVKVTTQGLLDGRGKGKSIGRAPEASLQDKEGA
In short: (§1)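 Adults with mild or moderate hepatic impairment and matched controls with normal hepatic function were given an oral 150 mg tablet of the test compound over 14 days. Plasma was sampled on Day 1 (predose), Day 7 and Day 14. CCL2, CCL3 and CCL4 were measured by Luminex multiplex and CCL5 by ELISA. Medians, IQR and change from baseline were reported, with Wilcoxon tests.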

CCR5 = CCR5 (Homo sapiens, UniProt P51681); test: CCR5 antagonist activity: plasma CCR5 ligand; format: in vivo; conditions: for CCL4 median fold-change: P < 0.05
Sequence of CCR5 (P51681 whole entry): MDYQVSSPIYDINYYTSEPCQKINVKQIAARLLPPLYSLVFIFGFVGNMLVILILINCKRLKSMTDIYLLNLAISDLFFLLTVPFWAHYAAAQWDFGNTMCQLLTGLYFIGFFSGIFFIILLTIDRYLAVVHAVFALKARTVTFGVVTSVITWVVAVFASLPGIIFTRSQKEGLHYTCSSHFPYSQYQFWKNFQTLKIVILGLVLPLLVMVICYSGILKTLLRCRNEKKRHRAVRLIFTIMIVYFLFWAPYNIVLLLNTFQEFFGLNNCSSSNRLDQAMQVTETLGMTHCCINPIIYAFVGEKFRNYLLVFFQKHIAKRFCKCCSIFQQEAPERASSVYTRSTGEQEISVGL
In short: as §1

[1] = test system: proinflammatory cytokines (IL-6, TNF-α, IL-1β, TGF-β); test: Plasma proinflammatory cytokines during treatment; format: in vivo, human
In short: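 Plasma was taken at Day 1 predose and on treatment Days 7 and 14. IL-6, TNF-α, IL-1β and TGF-β were quantified by Luminex multiplex bead assay, with a magnetic cytokine panel for IL-1β and IL-6. Values were summarised by study day as medians and interquartile ranges, with change from baseline. Comparisons used Wilcoxon tests.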

[2] = test system: I-FABP, flagellin, LBP, sCD14; format: in vivo, human; conditions: within each group
In short: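 Participants with mild or moderate hepatic impairment and matched normal-function controls received a single-tablet 150 mg oral test compound, dosed over 14 days. I-FABP, flagellin, LBP and sCD14 were quantified by ELISA, following kit instructions, in plasma from Day 1 (predose), Day 7 and Day 14. Results were summarised by day as medians, IQR and change from baseline, using Wilcoxon tests.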

[3] = cited from earlier work
[4] = cited from earlier work; remark: listed apart in the source
CYP3A4 [5] = conditions: cited from earlier work
P-glycoprotein = conditions: cited from earlier work
CYP3A4 [6] = conditions: cited from earlier work; remark: listed apart in the source
[7] = cited from earlier work; remark: listed apart in the source
[8] = matched controls (mild) (N = 7)
[9] = matched controls (moderate) (N = 8)
[10] = mild hepatic impairment (N = 8)
[11] = moderate hepatic impairment (N = 8)

## CCCCOCCOc1ccc(-c2ccc3c(c2)/C=C(/C(=O)Nc2ccc([S@@+]([O-])Cc4cncn4CCC)cc2)CCCN3CC(C)C)cc1 [cenicriviroc]
Safety and tolerability
  tolerability: generally well tolerated
Safety and tolerability; listed as Cenicriviroc
  tolerability: well tolerated
Safety and tolerability; Day 7, one matched control (moderate), resolved upon continued dosing
  AST (treatment-emergent Grade 1 elevation): 1.3 x ULN
Safety and tolerability; Day 28, another participant with moderate HI, screening 5.9 x ULN
  AST: 10.2 x ULN
Safety and tolerability; [8]
  Participants with any treatment-related AEs: 3 (42.9) N (%)
  Treatment-related AE: Dry mouth: 2 (28.6) N (%)
  Treatment-related AE: Epigastric discomfort: 0 (0) N (%)
  Treatment-related AE: Flatulence: 0 (0) N (%)
  Treatment-related AE: Headache: 1 (14.3) N (%)
  Treatment-related AEs Grade 1: 3 (42.9) N (%)
  Treatment-related AEs Grade 2: 0 (0) N (%)
  Treatment-related AEs Grade 3: 0 (0) N (%)
  Treatment-related AEs Grade 4: 0 (0) N (%)
Safety and tolerability; [9]
  Participants with any treatment-related AEs: 4 (50.0) N (%)
  Treatment-related AE: Dry mouth: 0 (0) N (%)
  Treatment-related AE: Epigastric discomfort: 0 (0) N (%)
  Treatment-related AE: Flatulence: 1 (12.5) N (%)
  Treatment-related AE: Headache: 1 (12.5) N (%)
  Treatment-related AEs Grade 1: 4 (50.0) N (%)
  Treatment-related AEs Grade 2: 0 (0) N (%)
  Treatment-related AEs Grade 3: 0 (0) N (%)
  Treatment-related AEs Grade 4: 0 (0) N (%)
Safety and tolerability; [10]
  Participants with any treatment-related AEs: 6 (75.0) N (%)
  Treatment-related AE: Dry mouth: 0 (0) N (%)
  Treatment-related AE: Epigastric discomfort: 1 (12.5) N (%)
  Treatment-related AE: Flatulence: 1 (12.5) N (%)
  Treatment-related AEs Grade 1: 6 (75.0) N (%)
  Treatment-related AEs Grade 2: 0 (0) N (%)
  Treatment-related AEs Grade 3: 0 (0) N (%)
  Treatment-related AEs Grade 4: 0 (0) N (%)
Safety and tolerability; [11]
  Participants with any treatment-related AEs: 4 (50.0) N (%)
  Treatment-related AE: Dry mouth: 0 (0) N (%)
  Treatment-related AE: Epigastric discomfort: 1 (12.5) N (%)
  Treatment-related AE: Flatulence: 0 (0) N (%)
  Treatment-related AE: Headache: 1 (12.5) N (%)
  Treatment-related AEs Grade 1: 4 (50.0) N (%)
  Treatment-related AEs Grade 2: 0 (0) N (%)
  Treatment-related AEs Grade 3: 1 (12.5) N (%)
  Treatment-related AEs Grade 4: 0 (0) N (%)
CCR2; Day 7 vs Day 1 (predose)
  CCL2 median fold-change: 4.4–5.5
CCR2; Day 14 vs Day 1 (predose)
  CCL2 median fold-change: 4.8–6.0
CCR5; after 7 days of treatment vs Day 1 (predose)
  CCL4 median fold-change: 1.8–2.3
CCR5; after 14 days of treatment vs Day 1 (predose)
  CCL4 median fold-change: 1.6–2.5
CCR5; any group
  CCL3 levels change during treatment: did not change significantly
CCR5; matched controls (moderate) only, Day 14 vs Day 1, P = 0.008
  CCL5 change during treatment: increased significantly
[1]; any group
  IL-1β levels change during treatment: did not change significantly
  IL-6 levels change during treatment: did not change significantly
  TNF-α levels change during treatment: did not change significantly
[1]; moderate HI group, Day 1 vs Day 14, P < 0.01
  TGF-β levels change during treatment: increased
[2]
  I-FABP change during treatment: None of these markers changed significantly
  LBP change during treatment: None of these markers changed significantly
  flagellin change during treatment: None of these markers changed significantly
  sCD14 change during treatment: None of these markers changed significantly
[3]; healthy participants
  time to reach steady-state plasma concentrations: 8 to 10 days
[3]; in humans
  plasma half-life: 30 to 40 h
[3]; in vivo
  effect of administration with food on bioavailability: increase
[4]
  bound to plasma proteins: > 98%
CYP3A4 [5]
  substrate of CYP3A4: substrate
P-glycoprotein
  substrate of P-glycoprotein: substrate
CYP3A4 [6]
  inhibition of CYP3A4: weak inhibitor
[7]; HIV-infected participants
  APRI, FIB-4 and enhanced liver fibrosis score: decreases
[7]; HIV-positive participants (Study 202)
  sCD14 levels: decreased
